# Measured values published in ChEMBL document CHEMBL2176911 (J Med Chem, 2012).
# Calls of active or inactive are those of the source. The calls are words filed in the database; no cut-off is given here.
# Assays:
# [1] = target: Dual specificity protein kinase CLK4 (Homo sapiens, UniProt Q9HAZ1); assay: Binding affinity to CLK4
# [2] = target: Homeodomain-interacting protein kinase 2 (Homo sapiens) (UniProt Q9H2X6); assay: Inhibition of human recombinant GST-tagged HIPK2 expressed in Escherichia coli at 10 uM after 30 mins
# [3] = system: HT-22; assay: Inhibition of GSK3 isolated from mouse HT22 cells; format: cell-free
# [4] = target: Homeodomain-interacting protein kinase 2 (Homo sapiens) (UniProt Q9H2X6); assay: Inhibition of human recombinant GST-tagged HIPK2 expressed in Escherichia coli at 1 uM after 30 mins
# [5] = target: Homeodomain-interacting protein kinase 3 (Homo sapiens, UniProt Q9H422); assay: Binding affinity to HIPK3
# [6] = target: Dual specificity tyrosine-phosphorylation-regulated kinase 1A (Rattus norvegicus, UniProt Q63470); assay: Inhibition of rat DYRK1A isolated from brain using KKISGRLSPIMTEQ as substrate and [gamma33P]ATP after 30 mins by scintillation counting
# [7] = target: Dual specificity tyrosine-phosphorylation-regulated kinase 3 (Homo sapiens) (UniProt O43781); assay: Inhibition of human recombinant GST-tagged DYRK3 expressed in Escherichia coli using KKISGRLSPIMTEQ as substrate at 1 uM after 30 mins
# [8] = target: Dual specificity protein kinase CLK2 (Mus musculus, UniProt O35491); assay: Inhibition of mouse recombinant GST-tagged CLK2 expressed in Escherichia coli using GRSRSRSRSRSR as substrate and [gamma33P]ATP after 30 mins by scintillation counting
# Procedure, shortened: (§1)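 Panel of purified kinases (recombinant from several species plus native enzymes), each assayed radiometrically over a range of inhibitor concentrations; IC50 in μM calculated from the dose-response curves.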
# [9] = system: HT-22; assay: Neuroprotective activity against glutamate-induced toxicity in mouse HT22 cells after 24 hrs by MTS assay; format: functional, cell-based
# [10] = target: Cyclin-dependent kinase 2/cyclin A (Homo sapiens, UniProt P24941); assay: Inhibition of CDK2/cyclin A using [gamma33P]ATP after 30 mins by scintillation counting; format: protein-complex assay; procedure, shortened: as §1
# [11] = target: Dual specificity tyrosine-phosphorylation-regulated kinase 3 (Homo sapiens) (UniProt O43781); assay: Inhibition of human recombinant GST-tagged DYRK3 expressed in Escherichia coli using KKISGRLSPIMTEQ as substrate at 10 uM after 30 mins
# [12] = target: Mitogen-activated protein kinase 1 (Rattus norvegicus, UniProt P63086); assay: Inhibition of rat recombinant ERK2 using Ets1 as substrate and [gamma33P]ATP as substrate after 30 mins by scintillation counting; procedure, shortened: as §1
# [13] = target: 1-phosphatidylinositol 3-phosphate 5-kinase (Mus musculus) (UniProt Q9Z1T6); assay: Binding affinity to phosphatidylinositol-3-phosphate 5-kinase type 3 in mouse brain homogenate by Western blot analysis; format: tissue-based
# Procedure, shortened: (§2)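 Bead pull-down from HT22 cell or mouse brain extracts, with ethanolamine beads lacking ligand as control. Specificity was tested by adding excess free inhibitor to the extracts before binding.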
# [14] = target: Protein VAC14 homolog (Mus musculus) (UniProt Q80WQ2); assay: Binding affinity to VAC14 in mouse HT22 cell lysate by Western blot analysis; format: cell-free; conditions: HT-22; procedure, shortened: as §2
# [15] = target: Glycogen synthase kinase-3 alpha (Homo sapiens, UniProt P49840); assay: Binding affinity to GSK3A
# [16] = target: Glycogen synthase kinase-3 alpha (Mus musculus, UniProt Q2NL51); assay: Binding affinity to GSK3A in mouse brain homogenate after 3 hrs by competition affinity chromatographic analysis; format: tissue-based
# Procedure, shortened: (§3)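 Mouse brain lysate applied to a KinAffinity matrix of mixed immobilized broad-spectrum kinase inhibitors at highest loading density, with increasing concentrations of free inhibitor added. […] Separate titrations of the immobilized ligands gave BC50 values.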
# [17] = target: Casein kinase II subunit alpha (Mus musculus) (UniProt Q60737); assay: Binding affinity to CK2 alpha subunit in mouse brain homogenate by Western blot analysis; format: tissue-based; procedure, shortened: as §2
# [18] = target: Dual specificity tyrosine-phosphorylation-regulated kinase 1A (Homo sapiens) (UniProt Q13627); assay: Inhibition of human recombinant GST-tagged DYRK1A expressed in Escherichia coli using KKISGRLSPIMTEQ as substrate at 10 uM after 30 mins
# [19] = target: Casein kinase II subunit alpha' (Mus musculus, UniProt O54833); assay: Binding affinity to CSNK2A2 in mouse brain homogenate after 3 hrs by competition affinity chromatographic analysis; format: tissue-based; procedure, shortened: as §3
# [20] = target: Dual specificity protein kinase CLK3 (Homo sapiens, UniProt P49761); assay: Binding affinity to CLK3
# [21] = target: CDK9/cyclin T1 (Homo sapiens, UniProt P50750); assay: Inhibition of human recombinant CDK9/cyclin T expressed in insect cell using YSPTSPSYSPTSPSYSPTSPSKKKK as substrate and [gamma33P]ATP after 30 mins by scintillation counting; procedure, shortened: as §1
# [22] = target: Casein kinase II subunit beta (Mus musculus) (UniProt P67871); assay: Binding affinity to CK2 beta subunit in mouse HT22 cell lysate by Western blot analysis; format: cell-free; conditions: HT-22; procedure, shortened: as §2
# [23] = Inhibition of Plasmodium falciparum recombinant GSK3 expressed in Escherichia coli using YRRAAVPPSPSLSRHSSPHQ-phosphoS-EDEEE as substrate and [gamma33P]ATP after 30 mins by scintillation counting; procedure, shortened: as §1
# [24] = target: Glycogen synthase kinase-3 alpha (Mus musculus) (UniProt Q2NL51); assay: Binding affinity to GSK3alpha in mouse HT22 cell lysate by Western blot analysis; format: cell-free; conditions: HT-22; procedure, shortened: as §2
# [25] = Inhibition of CK2 at 1 uM after 30 mins
# [26] = target: Casein kinase II subunit beta (Mus musculus, UniProt P67871); assay: Binding affinity to […] in mouse brain homogenate after 3 hrs by competition affinity chromatographic analysis; format: tissue-based; procedure, shortened: as §3
# [27] = target: Protein VAC14 homolog (Mus musculus) (UniProt Q80WQ2); assay: Binding affinity to VAC14 in mouse brain homogenate by Western blot analysis; format: tissue-based; procedure, shortened: as §2
# [28] = target: Dual specificity protein kinase CLK1 (Mus musculus, UniProt P22518); assay: Inhibition of mouse recombinant GST-tagged CLK1 expressed in Escherichia coli using GRSRSRSRSRSR as substrate and [gamma33P]ATP after 30 mins by scintillation counting; procedure, shortened: as §1
# [29] = system: HT-22; assay: Inhibition of GSK3 in mouse HT22 cells at 10 uM after 4 hrs; format: cell-based
# [30] = species: Mus musculus; assay: Binding affinity to GSK3beta1 in mouse brain homogenate by Western blot analysis; format: tissue-based; procedure, shortened: as §2
# [31] = target: Glycogen synthase kinase-3 (Sus scrofa, UniProt B2LUN4+I6LNT8); assay: Inhibition of pig GSK3alpha/beta isolated from brain using YRRAAVPPSPSLSRHSSPHQ-phosphoS-EDEEE as substrate and [gamma33P]ATP after 30 mins by scintillation counting; procedure, shortened: as §1
structure (smiles),measurement,setting,value
O=C1NC(Nc2ccccc2)=N/C1=C\c1ccc2c(c1)OCO2,Kd,[1],70 nM
same,inhibition,[2],Active
same,inhibition,[3],inactive
same,inhibition,[4],Active
same,Kd,[5],230 nM
same,IC50,[6],10 nM
same,inhibition,[7],Active
same,IC50,[8],720 nM
same,Activity,[9],Dose-dependent effect
same,IC50,[10],> 30000 nM
same,inhibition,[11],Active
same,IC50,[12],> 30000 nM
same,Activity,[13],Active
same,Activity,[14],Active
same,Kd,[15],550 nM
same,Kd(free),[16],3274 nM
same,Activity,[17],Active
same,inhibition,[18],Active
same,Kd(free),[19],574 nM
same,Kd,[20],1100 nM
same,IC50,[21],18000 nM
same,Activity,[22],Active
same,IC50,[23],> 10000 nM
same,Activity,[24],Active
same,inhibition,[25],Active
same,Kd(free),[26],382 nM
same,Activity,[27],Active
same,IC50,[28],71 nM
same,inhibition,[29],inactive
same,Activity,[30],Active
same,IC50,[31],410 nM
